Screening results from PubChem.
A selection: hits, their analogues and other compounds. The true share with any hit is near 1.8%.
Platelet DG rel: platelet dense granule release activity; hit rate 0.22% among 300,000; human platelet-rich plasma, SFLLRN dense granule ATP release, luminescence; inhibition, %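 (compounds screened at 7.5 µM in platelet-rich plasma)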;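 active = mean replicate score, as percent of positive control, at or above 50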
FXIIa inh: inhibitors of human coagulation factor XIIa; P00748; purified FXIIa, Boc-QGR-AMC fluorogenic substrate, 2 h; inhibition, % at 5 µM; hit rate 0.3% among 220,000; AID 800; in the data active = inhibition above about 40%;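 also: 0% = enzyme with no compound and 100% = blank without enzyme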
FXIa inh: inhibitors of human coagulation factor XIa. P03951. purified FXIa, Boc-Glu-Ala-Arg-AMC fluorogenic substrate. inhibition, % at 5 µM. hit rate 0.14% among 220,000. AID 798;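 active = inhibition of at least 40%; inactive = inhibition below 40%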;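 also: fluorescence of freed AMC excited at 355 nm; 0% = enzyme without compound and 100% = no enzyme blank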
Thrombin inh: blocks human thrombin protease activity. P00734. alpha-thrombin, Boc-VPR-AMC fluorogenic substrate cleavage. inhibition, % at 5 µM. hit rate 0.26% among 220,000;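 active = inhibition at or above 40%; inactive = inhibition below 40%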;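 also: 0% = enzyme with no compound and 100% = wells without enzyme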
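signal = AMC fluorescence, 355/460 nm | material = human alpha-thrombin enzyme | control set = enzyme without compound as high, wells lacking enzyme as low | times = reaction at room temperature | read-out basis = percent inhibition scaled between no-compound controls and no-enzyme blanks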
Wee1 stabilizer: human Wee1 degradation inhibition, primary screen; P30291; HeLa Luc-Wee1K328M stability, luciferase luminescence; 100% = proteasome inhibitor MG132 effect; reporter increase, % at 5 µM; hit rate 1.2% among 220,000; AID 1321;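 active = activation above the mean of all tested compounds plus 3 SD, set per screening run, cut at about 8.8% in these data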;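 also: cells exposed to compound for 20 h before luminescence read; 0% = DMSO alone and 100% = MG132 at 30 µM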
KLK5 inh: kallikrein 5 (human) inhibition. inhibition, % at 5 µM. Q9Y337. hit rate 0.59% among 210,000. recombinant hK5, fluorogenic AMC substrate cleavage. AID 873;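 active = inhibition of 40% or more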;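 also: 0% = enzyme controls without compound and 100% = no-enzyme blanks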
Wee1 degr conf: human Wee1 degradation inhibition, confirmation; shares compounds with Wee1 stabilizer; AID 1410; activation, % at 5 µM; hit rate 4% among 1,100; HeLa Luc-Wee1K328M degradation, luminescence; vehicle 0%, proteasome-blocked wells 100%; in the data active = activation above about 8.9%
Active calls of the source: *.

`CCn1ccnc1CN1CCCC(C(=O)c2cc(C)c(OC)c(C)c2)C1` (stereo not drawn) gave Platelet DG rel 2, FXIIa inh 5, FXIa inh -2, Thrombin inh -10, Wee1 stabilizer -2 and KLK5 inh 4.
For COc1ccccc1N1CCN(Cc2ccc(F)cc2)CC1 the results were Platelet DG rel 0, FXIIa inh 19, FXIa inh 5, Thrombin inh 11, Wee1 stabilizer 14*, KLK5 inh 21 and Wee1 degr conf 3.
For O=C1CN(O)C(c2ccccc2Cl)=c2cc(Br)ccc2=N1 the results were Platelet DG rel 0.
CCOc1ccc(-c2c(C)n(-c3ccc(OCC)cc3)c3[n+]2CCCCC3)cc1 was read as Platelet DG rel 12, FXIIa inh 46*, FXIa inh 51*, Thrombin inh 6, Wee1 stabilizer 0 and KLK5 inh 36.
For O=[N+]([O-])c1ccc(CNCCc2ccccc2)cc1 the results were Platelet DG rel 3.
`Cn1nnc(CC[N+](C)(C)C)n1` gave Platelet DG rel 7, FXIIa inh 27, FXIa inh 56*, Thrombin inh 43*, Wee1 stabilizer 0 and KLK5 inh 38.
For CCOc1cc2c(cc1OCC)-n1cccc1C(c1cccc([N+](=O)[O-])c1)NC2 (stereo not drawn) the results were Platelet DG rel -7.
O=C(C[N+]12CCC(CC1)C(CO)C2)c1ccc([N+](=O)[O-])cc1 (stereo not drawn) was read as Platelet DG rel 2, FXIIa inh 4, FXIa inh -4, Thrombin inh 2, Wee1 stabilizer 14*, KLK5 inh -9 and Wee1 degr conf 3.
Cn1c(NN=O)nc2ccccc21 was read as Platelet DG rel 2, FXIIa inh 4, FXIa inh -2, Thrombin inh -4, Wee1 stabilizer 15*, KLK5 inh 10 and Wee1 degr conf 2.
For COc1ccc(OCC(=O)N2CCN(C/C=C/c3ccccc3)CC2)cc1 the results were Platelet DG rel -1, FXIa inh 38, Thrombin inh 82*, Wee1 stabilizer 0 and KLK5 inh 26.
`Cc1ccccc1N1C(=O)CC(=O)NC1=O` gave Platelet DG rel 1, FXIIa inh 20, FXIa inh 14, Thrombin inh 2, Wee1 stabilizer 5 and KLK5 inh -1.
`O=C(NCCN1CCOCC1)c1ccc(Cl)nc1Cl` gave Platelet DG rel 6, FXIIa inh 15, FXIa inh 8, Wee1 stabilizer 2 and KLK5 inh 8.
Screening CC(=O)N1CCN(c2ccc(N=Cc3c(O)n(-c4ccc(Cl)cc4)c(=O)[nH]c3=O)cc2)CC1 returned Platelet DG rel -1, FXIIa inh 15, FXIa inh 9, Thrombin inh 10, Wee1 stabilizer 1 and KLK5 inh 59*.
`COc1ccc(-c2cc(=NCCCCCC(=O)O)c3cc(C)ccc3o2)cc1` gave Platelet DG rel -2, FXIIa inh -37, FXIa inh -15, Thrombin inh -19, Wee1 stabilizer 17*, KLK5 inh -53 and Wee1 degr conf 3.
`CC(C)c1ccccc1NC1=NCCCS1` gave Platelet DG rel 2.
Screening CC12CN3CC(C)(CN(C1)C3c1cccs1)C2O (stereo not drawn) returned Platelet DG rel 1, FXIIa inh 4, FXIa inh 2, Thrombin inh -3, Wee1 stabilizer 13*, KLK5 inh 0 and Wee1 degr conf 0.
CCC1(OC(=O)c2ccccc2)CC(C)N(C)CC1C (stereo not drawn) was read as Platelet DG rel 7.
For CC(=O)O[C@@H]1/C=C/[C@](C)(O)C[C@@H](C)C/C=C/[C@H]2[C@@H]3O[C@]3(C)[C@@H](C)[C@H]3[C@H](Cc4ccccc4)NC(=O)[C@@]312 the results were Platelet DG rel -11.
COP(=O)(/C=C(\Cl)c1ccccc1)/C=C(\Cl)c1ccccc1 was read as Platelet DG rel 5.
`C/C(=N\N1CCN(C)CC1)c1c(O)n(Cc2ccccc2)c(=O)[nH]c1=O` gave Platelet DG rel 2, FXIIa inh 1, FXIa inh -7, Thrombin inh -9, Wee1 stabilizer -3 and KLK5 inh -7.
Screening COc1ccccc1CNCCc1ccc(F)cc1 returned Platelet DG rel 3.
For CC(=O)OC1(c2ccccc2)CC(C(C)(C)C)CN(C(C)(C)C)C1 (stereo not drawn) the results were Platelet DG rel -2, FXIIa inh 3, FXIa inh 1, Thrombin inh -5, Wee1 stabilizer 14*, KLK5 inh -13 and Wee1 degr conf 6.
Brc1ccccc1 was read as Platelet DG rel -3, FXIIa inh 8, FXIa inh 3, Thrombin inh 4 and KLK5 inh 3.
CCOc1ccc([N+](=O)[O-])cc1CNCCc1ccccc1 was read as Platelet DG rel -4, FXIIa inh 2, FXIa inh -5, Thrombin inh -4, Wee1 stabilizer 11*, KLK5 inh -8 and Wee1 degr conf -2.
CCN(CC)CCCN=Cc1c(O)n(-c2ccccc2F)c(=O)[nH]c1=O was read as Platelet DG rel -4, FXIIa inh -9, FXIa inh -8, Thrombin inh -5, Wee1 stabilizer 36*, KLK5 inh 1 and Wee1 degr conf -1.
`O=C(COc1ccc(Cl)cc1)N1CCN(C/C=C/c2ccccc2)CC1` gave Platelet DG rel 0, FXIIa inh 9, FXIa inh 7, Thrombin inh -2, Wee1 stabilizer 17*, KLK5 inh 3 and Wee1 degr conf 3.
For CC1(C)C2([N+](=O)[O-])CN3CC1([N+](=O)[O-])CN(C2)C3c1cccnc1 (stereo not drawn) the results were Platelet DG rel 1, FXIIa inh 9, FXIa inh 10, Thrombin inh 2, Wee1 stabilizer 14*, KLK5 inh -4 and Wee1 degr conf 0.
